MrgX1 antag – antagonists of human MrgX1 receptor; actives 1.3% (n = 310,000); B-score at 10 µM; AID 588676; Q96LB2; MRGX1-HEK293 calcium flux, Fluo-4, BAM8-22 antagonism; stronger effect = lower value;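 active means calcium-response B-score plate-corrected more than 3 library SD below zero, starting fluorescence within 5 deviations, no agonist response on first addition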;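 further: peak minus trough fluorescence over baseline after final BAM8-22 challenge near maximal dose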
Target sequence (Q96LB2 whole entry, looked up): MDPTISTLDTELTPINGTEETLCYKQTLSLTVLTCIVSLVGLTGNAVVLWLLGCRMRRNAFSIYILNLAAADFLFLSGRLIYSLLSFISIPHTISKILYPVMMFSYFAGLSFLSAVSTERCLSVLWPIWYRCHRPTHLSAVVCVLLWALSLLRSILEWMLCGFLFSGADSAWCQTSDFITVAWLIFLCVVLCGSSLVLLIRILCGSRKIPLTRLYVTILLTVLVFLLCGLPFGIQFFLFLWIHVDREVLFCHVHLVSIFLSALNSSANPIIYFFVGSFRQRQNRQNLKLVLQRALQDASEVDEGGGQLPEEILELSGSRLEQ
MrgX1 allo act – human MrgX1 positive allosteric modulation, primary screen | MrgX1-HEK293, Fluo-4 calcium flux, FDSS; stronger effect = higher value | B-score at 10 µM | actives 0.63% (n = 310,000);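 active means plate-corrected calcium response at least 3 library SD above typical, normal starting fluorescence, not activating the receptor alone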;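 further: compound read alongside a low EC10 to EC30 dose of BAM8-22 agonist; peak minus trough fluorescence over baseline measured at the second addition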
MrgX1 agonist – human MrgX1 receptor agonism, primary screen | AID 588627 | MrgX1-HEK293 cells, Fluo-4 calcium fluorescence, agonist mode; stronger effect = higher value | actives 0.44% (n = 310,000) | Q96LB2 | B-score at 10 µM;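 active means calcium response B-score plate-corrected fluorescence ratio at least 3 library SD, with starting fluorescence B-score inside 5 SD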
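System – MrgX1-expressing HEK293 cells · Incubation – cells plated overnight, dye loaded 0.5 h 37 °C, 0.5 h room temperature · Technique – kinetic Fluo-4 NW fluorescence of intracellular calcium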
RGS4 inh – inhibitors of human RGS4; actives 0.45% (n = 310,000); P49798; B-score at 10 µM; HEK293 M3R/RGS4 inducible, Fluo-4 calcium flux; stronger effect = higher value; triggered by carbachol at its EC20; AID 463165;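 active means B-score, a plate-corrected calcium signal, over three deviations above library mean, with baseline fluorescence within five deviations of library mean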;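 further: RGS4 expression induced by doxycycline in cells with stable M3 receptor; B-score is computed from the integrated fluorescence ratio over baseline after carbachol; higher B-score means a larger calcium signal and so more RGS4 inhibition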
Target sequence (P49798 whole entry, looked up): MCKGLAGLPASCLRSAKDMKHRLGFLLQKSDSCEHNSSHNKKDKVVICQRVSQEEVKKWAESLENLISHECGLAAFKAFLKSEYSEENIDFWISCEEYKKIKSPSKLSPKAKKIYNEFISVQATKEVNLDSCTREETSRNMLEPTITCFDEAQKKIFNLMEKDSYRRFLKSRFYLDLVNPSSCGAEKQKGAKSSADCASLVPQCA
RGS4 act – potentiators or activators of RGS4 | HEK293 M3R/inducible RGS4, carbachol calcium flux Fluo4; stronger effect = lower value | B-score at 10 µM | actives 0.92% (n = 310,000);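 active means B-score of the integrated calcium signal more than 4 SD below the library mean, with starting fluorescence not abnormally high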;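 further: negative B-score means reduced calcium response which marks RGS4 activation or potentiation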
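Assay system: HEK293 FlpIn-TREx cells, stable M3R, doxycycline-inducible RGS4 / Probe or stimulus: carbachol, ECmax concentration / Times: overnight RGS4 induction, 30 min dye load 37 °C, 20 min compound RT / Signal: kinetic calcium fluorescence imaging with Fluo4-AM dye, 2 µM / Measure: Agonist-evoked peak-minus-minimum fluorescence over baseline, integrated ratio, B score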
MrgX1 antag conf – human MrgX1 receptor antagonism, re-confirmation screen. shares compounds with MrgX1 antag. MrgX1-HEK293, BAM8-22 calcium flux, Fluo-4; stronger effect = lower value. remaining BAM8-22 calcium response % of control (stronger effect = lower value), % at 10 µM. actives 19% (n = 2,300). AID 602420;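 active means remaining agonist calcium response no higher than 100% minus 3 SD of agonist-only control wells, with starting fluorescence near control levels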;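 further: agonist BAM8-22 given at a near maximal EC90 to ECmax level; peak minus minimum fluorescence divided by baseline after agonist addition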
HEK293 Ca flux – activity in parental HEK293 cells lacking MrgX1; shares compounds with MrgX1 antag; Fluo-4 calcium fluorescence, FDSS; fluorescence ratio F(max-min)/F0 at 10 µM; actives 2% (n = 4,000); AID 624111;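 active means duplicate-averaged calcium fluorescence ratio at least three times the standard deviation of buffer wells, a nonspecific response in parental cells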
HEK293 Ca counter – counter-screen for MrgX1 allosteric activators: effect in parental HEK293 cells | actives 0.4% (n = 4,000) | shares compounds with MrgX1 antag | parental HEK293 calcium flux, Fluo-4 fluorescence ratio; stronger effect = higher value | fluorescence ratio F(max-min)/F0 at 10 µM;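 active means calcium fluorescence ratio, averaged over duplicates, at least 3 SD of the buffer-well ratio, meaning a nonspecific response in receptor-free cells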;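 further: untransfected parental HEK293 lacking MrgX1 used as counterscreen for MrgX1 allosteric activators; fluorescence change taken during the second addition on a kinetic imager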
HEK293 Ca cntr2 – MrgX1 activator counter-screen hit in parental HEK293 cells | shares compounds with MrgX1 antag | Fluo-4 calcium fluorescence (FDSS); stronger effect = higher value | fluorescence ratio F(max-min)/F0 at 10 µM | actives 8.7% (n = 4,000) | AID 624115;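 active means calcium fluorescence ratio at least three times the spread of buffer wells, meaning a non-specific response in parental cells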
An asterisk follows results filed as active; i = inactive; . = not tested or not shown. A selection: hits, their analogues and other compounds. The true share with any hit is near 3.5%.

SMILES	MrgX1 antag	MrgX1 allo act	MrgX1 agonist	RGS4 inh	RGS4 act	MrgX1 antag conf	HEK293 Ca flux	HEK293 Ca counter	HEK293 Ca cntr2
Cc1noc(NS(=O)(=O)c2ccc(N/C=C/C(=O)c3ccc4c(c3)OCO4)cc2)c1C	i	i	i	i	i	.	.	.	.
COCCN(C(=O)COC(=O)/C=C/c1cccs1)c1c(N)n(Cc2ccccc2)c(=O)[nH]c1=O	-11.6*	i	i	i	i	69.0%*	i	i	i
CN(C)/C=N/c1nc(-c2ccc3c(c2)OCO3)cs1	-6.43*	i	i	i	i	i	i	i	i
N#Cc1ccccc1CCN1C(=O)c2ccccc2C1=O	i	i	i	i	i	.	.	.	.
Cc1ccc(OCCCC(=O)NC(C)c2ccccc2)cc1 (stereo unspecified)	i	i	i	i	i	.	.	.	.
COc1ccc(CN(CC(=O)NCc2ccco2)C(=O)CNS(=O)(=O)c2ccc(C)cc2)cc1	i	i	i	i	i	.	.	.	.
Cc1ccccc1N(C(=O)Cc1c[nH]c2ccccc12)C(C(=O)NC1CCCCC1)c1ccco1 (stereo unspecified)	-15.9*	i	i	i	i	i	i	i	i
CCCn1c(SCC(=O)NCc2ccc(OC)cc2)n[nH]c1=O	i	i	i	i	i	.	.	.	.
CCCCn1c(N)c(N(CC(C)C)C(=O)CCNC(=O)c2ccc(Cl)cc2)c(=O)[nH]c1=O	i	i	i	i	i	.	.	.	.
COc1ccc(OC)c(N2C(=O)CC(Cc3ccc(Cl)cc3)C2=O)c1 (stereo unspecified)	-4.52*	i	i	i	i	i	i	i	i
CC(=Nc1ccccc1C)C1=C(O)CSC1=O	-5.44*	i	i	i	i	i	i	i	i
O=C(Cn1nc(C(F)(F)F)cc1C1CC1)Nc1ccccc1F	-5.08*	i	i	i	i	i	i	i	i
S=C(NCc1cccs1)Nc1cccc(Cl)c1	-5.06*	i	i	i	i	i	i	i	i
COc1ccc(OC)c(NC(=O)CCc2c[nH]c3ccccc23)c1	i	i	i	i	i	.	.	.	.
Cn1ccs/c1=N\S(=O)(=O)c1ccc(F)cc1	-5.01*	i	i	i	i	i	i	i	i
CCCc1ccc(OCc2ccc(C(=O)O)o2)c(OC)c1	i	i	i	i	i	.	.	.	.
CC1Cc2ccccc2N1C(=O)CSc1nc2cc3c(cc2cc1C#N)OCO3 (stereo unspecified)	-8.51*	i	i	.	.	i	i	i	i
COc1cccc(C(=O)N(C)CC2CCN(CCc3cccc(C(F)(F)F)c3)CC2)c1	i	i	i	i	i	.	.	.	.
CN1CCN(C(=O)c2cnn(-c3ccccc3)c2NC(=O)c2cccs2)CC1	-5.86*	i	i	i	i	i	i	i	i
O=C(CCCN1C(=O)c2ccccc2C1=O)Nc1ccc2c(c1)OCCO2	i	i	i	i	i	.	.	.	.
O=C(NCc1ccccc1)C(=O)NCC1CCCN1S(=O)(=O)c1cccs1 (stereo unspecified)	-15.8*	i	i	i	i	i	i	i	i
COc1ccc(S(=O)(=O)N(CCc2ccccc2)CC(N)=O)cc1	-5.44*	i	i	i	i	i	i	i	i

Source: PubChem BioAssay
